Activity calls are given as the source filed them.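 The calls were made as follows: active = inhibition of at least 50% against any of four protein arginine deiminase enzymes; inactive = the rest.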
Key:
Experiment in all cases: PAD1-4 inhibition by competitive ABPP, late-stage follow-up, orthogonal assay for PAD4 inhibitor project, biochemical, fluorescence, gel-based ABPP, HTS hits (AID 588487)
[1] = biological target: Protein-arginine deiminase type-1 (Homo sapiens) (UniProt Q9ULC6); conditions: recombinant PAD1-4, gel-based ABPP, RFA probe fluorescence; PAD1; at 10 µM; active compounds read high
Sequence of Protein-arginine deiminase type-1 (Homo sapiens) (Q9ULC6 whole entry, looked up): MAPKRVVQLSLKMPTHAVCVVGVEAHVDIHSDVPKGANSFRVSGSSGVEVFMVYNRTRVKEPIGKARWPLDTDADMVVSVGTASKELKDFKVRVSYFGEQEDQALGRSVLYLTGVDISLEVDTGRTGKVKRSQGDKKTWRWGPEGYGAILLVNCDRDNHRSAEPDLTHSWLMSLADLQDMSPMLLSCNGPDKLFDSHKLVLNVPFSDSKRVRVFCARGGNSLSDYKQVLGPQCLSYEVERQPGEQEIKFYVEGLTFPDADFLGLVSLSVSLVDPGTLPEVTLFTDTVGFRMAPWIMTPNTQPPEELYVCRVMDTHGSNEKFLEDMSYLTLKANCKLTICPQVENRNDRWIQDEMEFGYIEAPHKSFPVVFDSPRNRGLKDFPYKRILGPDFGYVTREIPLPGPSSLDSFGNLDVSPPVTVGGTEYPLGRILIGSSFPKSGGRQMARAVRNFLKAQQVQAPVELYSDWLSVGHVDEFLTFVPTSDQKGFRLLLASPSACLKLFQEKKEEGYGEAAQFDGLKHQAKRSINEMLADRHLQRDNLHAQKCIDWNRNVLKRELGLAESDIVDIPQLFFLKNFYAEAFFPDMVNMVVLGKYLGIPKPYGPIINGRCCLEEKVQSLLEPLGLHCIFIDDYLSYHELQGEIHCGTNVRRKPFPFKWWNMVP
In short: (§1)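 System: Recombinant PAD1, PAD2, PAD3 or PAD4 | Input: PAD enzyme 10 µM | Probe or stimulus: RFA fluorescent probe at 1 µM | Compound: One 10 µM dose per compound | Schedule: 15 min compound pre-incubation plus 30 min probe step, 37 °C | Detection: in-gel fluorescence scan of probe-labeled PAD band after SDS-PAGE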

[2] = biological target: Protein-arginine deiminase type-2 (Homo sapiens) (UniProt Q9Y2J8); conditions: recombinant PAD1-4, gel-based ABPP, RFA probe fluorescence; PAD2; at 10 µM; active compounds read high
Sequence of Protein-arginine deiminase type-2 (Homo sapiens) (Q9Y2J8 whole entry, looked up): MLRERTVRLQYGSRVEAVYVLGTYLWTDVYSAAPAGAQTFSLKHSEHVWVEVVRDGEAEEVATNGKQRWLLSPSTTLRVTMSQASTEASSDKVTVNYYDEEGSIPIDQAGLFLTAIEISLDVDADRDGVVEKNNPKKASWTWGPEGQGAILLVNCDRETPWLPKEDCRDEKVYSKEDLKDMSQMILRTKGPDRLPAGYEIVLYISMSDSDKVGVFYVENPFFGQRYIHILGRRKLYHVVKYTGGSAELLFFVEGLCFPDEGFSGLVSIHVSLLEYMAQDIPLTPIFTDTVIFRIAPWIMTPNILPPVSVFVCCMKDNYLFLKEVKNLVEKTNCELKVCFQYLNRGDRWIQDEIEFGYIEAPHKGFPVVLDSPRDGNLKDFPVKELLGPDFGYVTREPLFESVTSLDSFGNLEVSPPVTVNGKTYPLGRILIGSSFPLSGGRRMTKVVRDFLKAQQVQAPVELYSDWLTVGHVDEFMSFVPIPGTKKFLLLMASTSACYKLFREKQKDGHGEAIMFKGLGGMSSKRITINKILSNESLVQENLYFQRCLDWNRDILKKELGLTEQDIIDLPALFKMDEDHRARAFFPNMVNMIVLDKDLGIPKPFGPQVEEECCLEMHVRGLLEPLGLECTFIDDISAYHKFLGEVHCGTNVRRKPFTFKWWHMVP
In short: as §1

[3] = biological target: Protein-arginine deiminase type-4 (Homo sapiens) (UniProt Q9UM07); conditions: recombinant PAD1-4, gel-based ABPP, RFA probe fluorescence; PAD4; at 10 µM; active compounds read high
Sequence of Protein-arginine deiminase type-4 (Homo sapiens) (Q9UM07 whole entry, looked up): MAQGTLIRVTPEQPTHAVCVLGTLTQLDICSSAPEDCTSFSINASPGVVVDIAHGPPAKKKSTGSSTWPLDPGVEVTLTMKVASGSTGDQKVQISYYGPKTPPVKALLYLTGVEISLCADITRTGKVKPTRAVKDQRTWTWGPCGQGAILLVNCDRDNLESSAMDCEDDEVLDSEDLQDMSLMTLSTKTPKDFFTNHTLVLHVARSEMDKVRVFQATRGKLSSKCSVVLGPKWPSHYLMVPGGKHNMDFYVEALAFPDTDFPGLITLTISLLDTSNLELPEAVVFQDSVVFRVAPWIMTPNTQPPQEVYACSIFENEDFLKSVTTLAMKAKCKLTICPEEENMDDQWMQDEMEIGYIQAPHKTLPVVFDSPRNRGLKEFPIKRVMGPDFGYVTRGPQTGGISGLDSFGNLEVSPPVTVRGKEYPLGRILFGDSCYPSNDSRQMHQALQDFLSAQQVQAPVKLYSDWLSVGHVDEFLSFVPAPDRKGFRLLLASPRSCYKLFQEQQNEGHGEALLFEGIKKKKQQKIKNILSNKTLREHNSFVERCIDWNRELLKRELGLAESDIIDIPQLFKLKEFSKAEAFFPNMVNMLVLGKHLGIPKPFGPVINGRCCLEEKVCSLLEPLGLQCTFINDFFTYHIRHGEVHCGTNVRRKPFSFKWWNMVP
In short: as §1

[4] = biological target: Protein-arginine deiminase type-3 (Homo sapiens) (UniProt Q9ULW8); conditions: recombinant PAD1-4, gel-based ABPP, RFA probe fluorescence; PAD3; at 10 µM; active compounds read high
Sequence of Protein-arginine deiminase type-3 (Homo sapiens) (Q9ULW8 whole entry, looked up): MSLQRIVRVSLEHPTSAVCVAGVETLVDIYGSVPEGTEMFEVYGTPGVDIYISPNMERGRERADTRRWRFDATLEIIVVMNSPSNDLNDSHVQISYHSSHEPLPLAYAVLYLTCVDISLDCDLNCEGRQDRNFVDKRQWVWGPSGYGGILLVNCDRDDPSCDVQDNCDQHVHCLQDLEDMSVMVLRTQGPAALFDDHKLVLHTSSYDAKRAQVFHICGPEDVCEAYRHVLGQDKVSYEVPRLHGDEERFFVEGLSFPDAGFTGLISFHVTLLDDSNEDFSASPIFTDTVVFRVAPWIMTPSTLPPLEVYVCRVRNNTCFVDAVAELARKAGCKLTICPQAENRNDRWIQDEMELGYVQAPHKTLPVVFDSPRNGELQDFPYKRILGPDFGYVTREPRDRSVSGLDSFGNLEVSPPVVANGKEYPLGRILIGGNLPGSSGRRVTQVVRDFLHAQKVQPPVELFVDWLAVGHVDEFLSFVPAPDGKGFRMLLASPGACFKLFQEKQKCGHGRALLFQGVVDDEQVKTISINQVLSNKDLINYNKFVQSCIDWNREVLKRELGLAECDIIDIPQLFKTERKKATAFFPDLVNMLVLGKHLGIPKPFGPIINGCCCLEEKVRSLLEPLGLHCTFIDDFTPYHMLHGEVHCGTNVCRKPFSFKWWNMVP
In short: as §1

In the case of `O=c1cc(-c2ccc(Cl)c(Cl)c2)[nH][nH]1`, the inhibition [1] is reported as 27% (inactive), the inhibition [2] is reported as 51% and the inhibition [3] is reported as 42% (inactive). The inhibition [4] was 41% (inactive).
In the case of `COc1ccc(C2C(C#N)=C(N)N(N(C)C)C3=C2C(=O)CCC3)cc1` (stereo not drawn), the inhibition [1] is reported as 13% (inactive), the inhibition [2] is reported as 21% (inactive) and the inhibition [3] is reported as 55%. The inhibition [4] was 49% (inactive).
`CCN(CC)S(=O)(=O)c1ccc(N=NC2=C(O)CCCC2=O)cc1` was tested, and the inhibition [1] was -20% (inactive), the inhibition [2] was 63% and the inhibition [3] was 93%. For the same molecule, the inhibition [4] was 6% (inactive).
For `Cc1cc2ncn(-c3ncccc3[N+](=O)[O-])c2cc1C`, the inhibition [1] was 46% (inactive), the inhibition [2] was 25% (inactive) and the inhibition [3] was 29% (inactive). For the same molecule, the inhibition [4] was -25% (inactive).
With `COc1ccc(CCNC(=O)COC(=O)c2ccc(C)s2)cc1` the inhibition [1] was -2% (inactive), the inhibition [2] was 40% (inactive) and the inhibition [3] was 72%. The inhibition [4] was -38% (inactive).
`COc1ccc(-c2nc(C(=O)NCCCN3CCOCC3)cc3c2[nH]c2ccccc23)cc1OC` was tested, and the inhibition [1] was 30% (inactive), the inhibition [2] was 18% (inactive) and the inhibition [3] was 10% (inactive). For the same molecule, the inhibition [4] was -12% (inactive).
For `CC(NC(=O)Nc1ccc(O)cc1)(C(F)(F)F)C(F)(F)F`, the inhibition [1] was 29% (inactive), the inhibition [2] was 31% (inactive) and the inhibition [3] was 60%. The inhibition [4] was -29% (inactive).
`Cc1c(C(=O)N2CCCCC2)c(S(=O)(=O)N2CCN(c3ccc(Cl)cc3)CC2)c(C)n1C` was tested, and the inhibition [1] was -25% (inactive), the inhibition [2] was 6% (inactive) and the inhibition [3] was 67%. The inhibition [4] was 26% (inactive).
With `CC(=O)C1=C(c2ccccc2)N(C(C)=O)n2c(C)nnc2S1` the inhibition [1] was 42% (inactive), the inhibition [2] was 25% (inactive) and the inhibition [3] was 9% (inactive). For the same molecule, the inhibition [4] was 32% (inactive).
In the case of `COCc1cc(C)nc(SCC(=O)Nc2ccc3c(c2)n(C)c(=O)n3C)c1C#N`, the inhibition [1] is reported as 15% (inactive), the inhibition [2] is reported as 31% (inactive) and the inhibition [3] is reported as 38% (inactive). The inhibition [4] was -43% (inactive).
For `COC(=O)c1cc(C)nc(Sc2ccccc2N)n1`, the inhibition [1] was 23% (inactive), the inhibition [2] was 8% (inactive) and the inhibition [3] was -61% (inactive). The inhibition [4] was 60%.
For `O=c1cc(-c2ccc(Br)cc2)[nH][nH]1`, the inhibition [1] was 6% (inactive), the inhibition [2] was -6% (inactive) and the inhibition [3] was 51%. For the same molecule, the inhibition [4] was 20% (inactive).
`COc1ccc(/C=C2/C(=O)N(c3ccccc3)N=C2C)cc1` was tested, and the inhibition [1] was 20% (inactive), the inhibition [2] was 47% (inactive) and the inhibition [3] was 35% (inactive). The inhibition [4] was 35% (inactive).
With `c1ccc(CCn2c3ccccc3c3nnc(SCc4ccc5nonc5c4)nc32)cc1` the inhibition [1] was 18% (inactive), the inhibition [2] was 14% (inactive) and the inhibition [3] was 31% (inactive). For the same molecule, the inhibition [4] was 21% (inactive).
With `Cc1ccc(C2=NN=C(NC(=O)CSc3nncn3C)SC2)cc1` the inhibition [1] was 16% (inactive), the inhibition [2] was 1% (inactive) and the inhibition [3] was 26% (inactive). The inhibition [4] was 32% (inactive).
In the case of `COc1ccc(C2=CC(c3ccc(OC)c(OC)c3)NC(=S)N2)cc1` (stereo not drawn), the inhibition [1] is reported as 37% (inactive), the inhibition [2] is reported as -9% (inactive) and the inhibition [3] is reported as -50% (inactive). The inhibition [4] was 36% (inactive).
For `Cc1cc(-c2nnc(SCC(=O)Nc3ccc(F)c(F)c3)n2N)n[nH]1`, the inhibition [1] was 43% (inactive), the inhibition [2] was 62% and the inhibition [3] was 51%. For the same molecule, the inhibition [4] was -20% (inactive).
With `O=C1CC(c2cccnc2)=NN1c1ccccc1` the inhibition [1] was 37% (inactive), the inhibition [2] was 34% (inactive) and the inhibition [3] was 4% (inactive). The inhibition [4] was 34% (inactive).
`CCN(CC)S(=O)(=O)c1ccc(C)c(NS(=O)(=O)c2cc(/C=C/C(=O)O)cc(OC)c2OC)c1` was tested, and the inhibition [1] was 9% (inactive), the inhibition [2] was 40% (inactive) and the inhibition [3] was 40% (inactive). The inhibition [4] was 33% (inactive).
In the case of `O=C(O)CCC(=O)c1ccc(-c2ccccc2)cc1`, the inhibition [1] is reported as 16% (inactive), the inhibition [2] is reported as -45% (inactive) and the inhibition [3] is reported as -51% (inactive). The inhibition [4] was 24% (inactive).
With `O=c1cc(-c2ccc(Cl)cc2)[nH][nH]1` the inhibition [1] was 33% (inactive), the inhibition [2] was 62% and the inhibition [3] was 41% (inactive). For the same molecule, the inhibition [4] was -44% (inactive).
For `CCC(=O)Oc1ccc(C(=O)Nc2cccc(C(=O)NC(C)(C)C)c2)cc1`, the inhibition [1] was 34% (inactive), the inhibition [2] was 29% (inactive) and the inhibition [3] was 4% (inactive). For the same molecule, the inhibition [4] was 40% (inactive).
With `O=c1cc(-c2ccc(F)cc2)[nH][nH]1` the inhibition [1] was 33% (inactive), the inhibition [2] was 28% (inactive) and the inhibition [3] was 37% (inactive). For the same molecule, the inhibition [4] was 1% (inactive).
In the case of `S=C(NCc1ccco1)Nc1cccc(Cl)c1`, the inhibition [1] is reported as 46% (inactive), the inhibition [2] is reported as 25% (inactive) and the inhibition [3] is reported as 1% (inactive). The inhibition [4] was 43% (inactive).
With `N#CCCn1[nH]c(-c2ccccc2)cc1=O` the inhibition [1] was 47% (inactive), the inhibition [2] was 29% (inactive) and the inhibition [3] was 32% (inactive). For the same molecule, the inhibition [4] was 3% (inactive).
With `COc1ccc(OC)c(C2C(C#N)=C(N)Oc3c2c(C)nn3-c2ccc(C)cc2)c1` (stereo not drawn) the inhibition [1] was 22% (inactive), the inhibition [2] was 18% (inactive) and the inhibition [3] was 31% (inactive). For the same molecule, the inhibition [4] was -37% (inactive).
With `COc1cccc2cc(C(=O)NC3CC(C)(C)NC(C)(C)C3)c(=O)oc12` the inhibition [1] was 15% (inactive), the inhibition [2] was 7% (inactive) and the inhibition [3] was 31% (inactive). It also gave an inhibition [4] of 66%.
`CCOC(=O)N1CCC(c2cc(=O)n(-c3ccccc3)[nH]2)CC1` was tested, and the inhibition [1] was 43% (inactive), the inhibition [2] was 14% (inactive) and the inhibition [3] was 30% (inactive). The inhibition [4] was 32% (inactive).
For `N#CCCN(C(=O)Cn1nc(C(=O)O)c2ccccc2c1=O)c1ccccc1`, the inhibition [1] was 53%, the inhibition [2] was 21% (inactive) and the inhibition [3] was -23% (inactive). For the same molecule, the inhibition [4] was 29% (inactive).
With `Cc1cc(N(C)NC(=S)Nc2ccccc2)nc(C)n1` the inhibition [1] was 32% (inactive), the inhibition [2] was 58% and the inhibition [3] was 5% (inactive). The inhibition [4] was 38% (inactive).
For `COc1cccc(C2=CC(c3ccc(OC)c(OC)c3)NC(=S)N2)c1` (stereo not drawn), the inhibition [1] was -9% (inactive), the inhibition [2] was 14% (inactive) and the inhibition [3] was -9% (inactive). The inhibition [4] was -3% (inactive).
In the case of `Cn1c(N)c(C(=O)COC(=O)COc2ccc(Br)cc2)c(=O)n(C)c1=O`, the inhibition [1] is reported as 16% (inactive), the inhibition [2] is reported as 51% and the inhibition [3] is reported as 20% (inactive). For the same molecule, the inhibition [4] was 19% (inactive).

From PubChem BioAssay AID588487 (The Scripps Research Institute Molecular Screening Center, 2011)
